Measurements: publication PMC9359741 (Clinical Cancer Research, 2022)
Several values for one entry are separate records, joined by “and”; a condition that tells them apart may be missing. Identical values can stand only once. Like-named read-outs stand apart in the source and are kept apart here.

Tests used:
[1] = system: patients with PDA, PD-1/PD-L1 IR advanced solid tumors or prOVCA; assay: Phase 2, ARRY-382 300 mg QD plus pembrolizumab 200 mg IV Q3W: adverse events; assay type: in vivo, human; details: for Deaths: mostly disease progression
Summary of the method: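 Open-label study at 12 US centres with three cohorts: pancreatic ductal adenocarcinoma after ≥1 prior systemic line; tumours progressing on anti-PD-1/PD-L1; ovarian, peritoneal or fallopian cancer progressing ≤6 months after ≥4 platinum cycles. Oral test compound 300 mg QD plus anti-PD-1 antibody 200 mg IV every 3 weeks. AEs, SAEs and labs graded by CTCAE v4.03 in all dosed patients; descriptive summary.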

[2] = system: patients with selected advanced solid tumors; assay type: in vivo, human
Summary of the method: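 Adults (≥18 y) with histologically or cytologically confirmed selected advanced solid tumours. Oral test compound started at 200 mg QD, with planned escalation to 400 mg QD, plus anti-PD-1 antibody 2 mg/kg IV every 3 weeks. DLT incidence defined the MTD (DLT criteria in supplement). AEs and lab abnormalities were graded by CTCAE v4.03 in all patients given ≥1 dose and summarized descriptively.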

[3] = Phase 1b, ARRY-382 200 mg, N = 6
[4] = Phase 1b, ARRY-382 300 mg, N = 6
[5] = Phase 1b, ARRY-382 400 mg, N = 7

## Cc1cccc(Cn2nc(C3CC3)c3c(NC(=O)c4cnc5cc(OCCN6CCN(C)CC6)ccn45)cccc32)n1 [ARRY-382]
[1]; PD-1/PD-L1 IR
  ARRY-382-related SAEs: 15.8%
  ARRY-382-related fatigue: 47.4%
  ARRY-382-related grade ≥3 AEs: 57.9%
  ARRY-382-related increased CPK: 47.4%
  ARRY-382-related nausea: 42.1%
  Dose reduction or interruption of ARRY-382 due to AEs: 13 (68.4%) n (%)
  Patients with ≥1 dose reduction or interruption of ARRY-382: 15 (78.9%) n (%)
  Permanent discontinuations due to AEs: 1 (5.3%) n (%)
  Deaths: 10 (52.6%) n (%)
[1]; PD-1/PD-L1 IR, N = 19
  ARRY-382-related AEs: ALT increased: 2 (10.5) n (%)
  ARRY-382-related AEs: AST increased: 6 (31.6) n (%)
  ARRY-382-related AEs: All AEs: 17 (89.5%) n (%) and 17 (89.5) n (%)
  ARRY-382-related AEs: Amylase increased: 4 (21.1) n (%)
  ARRY-382-related AEs: Blood CPK increased: 9 (47.4) n (%)
  ARRY-382-related AEs: Decreased appetite: 3 (15.8) n (%)
  ARRY-382-related AEs: Diarrhea: 5 (26.3) n (%)
  ARRY-382-related AEs: Fatigue: 9 (47.4) n (%)
  ARRY-382-related AEs: Nausea: 8 (42.1) n (%)
  ARRY-382-related AEs: Vomiting: 7 (36.8) n (%)
[1]; PDA
  ARRY-382-related SAEs: 11.1%
  ARRY-382-related fatigue: 33.3%
  ARRY-382-related grade ≥3 AEs: 25.9%
  ARRY-382-related increased AST: 18.5%
  ARRY-382-related increased CPK: 18.5%
  ARRY-382-related nausea: 18.5%
  Dose reduction or interruption of ARRY-382 due to AEs: 10 (37.0%) n (%)
  Patients with ≥1 dose reduction or interruption of ARRY-382: 16 (59.3%) n (%)
  Permanent discontinuations due to AEs: 4 (14.8%) n (%)
  Deaths: 20 (74.1%) n (%)
[1]; PDA, N = 27
  ARRY-382-related AEs: ALT increased: 4 (14.8) n (%)
  ARRY-382-related AEs: AST increased: 5 (18.5) n (%)
  ARRY-382-related AEs: All AEs: 17 (63.0%) n (%) and 17 (63.0) n (%)
  ARRY-382-related AEs: Amylase increased: 2 (7.4) n (%)
  ARRY-382-related AEs: Blood CPK increased: 5 (18.5) n (%)
  ARRY-382-related AEs: Decreased appetite: 5 (18.5) n (%)
  ARRY-382-related AEs: Diarrhea: 4 (14.8) n (%)
  ARRY-382-related AEs: Fatigue: 9 (33.3) n (%)
  ARRY-382-related AEs: Nausea: 5 (18.5) n (%)
  ARRY-382-related AEs: Vomiting: 2 (7.4) n (%)
[1]; Total, N = 57
  ARRY-382-related AEs: ALT increased: 10 (17.5) n (%)
  ARRY-382-related AEs: AST increased: 15 (26.3) n (%)
  ARRY-382-related AEs: All AEs: 43 (75.4%) n (%) and 43 (75.4) n (%)
  ARRY-382-related AEs: Amylase increased: 6 (10.5) n (%)
  ARRY-382-related AEs: Blood CPK increased: 16 (28.1) n (%)
  ARRY-382-related AEs: Decreased appetite: 8 (14.0) n (%)
  ARRY-382-related AEs: Diarrhea: 9 (15.8) n (%)
  ARRY-382-related AEs: Fatigue: 18 (31.6) n (%)
  ARRY-382-related AEs: Nausea: 16 (28.1) n (%)
  ARRY-382-related AEs: Vomiting: 10 (17.5) n (%)
[1]; in each cohort
  Patients with ≥1 TEAE: > 90%
[1]; overall
  Patients with a Grade 4 AE: 7 (12.3%) n (%)
  Patients with a grade 3 AE: 33 (57.9%) n (%)
  Periorbital edema: 7.0%
[1]; overall, none related to study treatment
  Patients with a grade 5 AE: 3 (5.3%) n (%)
[1]; prOVCA
  ARRY-382-related SAEs: 0.0%
  ARRY-382-related grade ≥3 AEs: 45.5%
  Dose reduction or interruption of ARRY-382 due to AEs: 7 (63.6%) n (%)
  Patients with ≥1 dose reduction or interruption of ARRY-382: 7 (63.6%) n (%)
  Permanent discontinuations due to AEs: 1 (9.1%) n (%)
  Treatment discontinuations due to AEs (primary reason): 2 (18.2%) n (%)
  Deaths: 5 (45.5%) n (%)
[1]; prOVCA, N = 11
  ARRY-382-related AEs: ALT increased: 4 (36.4) n (%)
  ARRY-382-related AEs: AST increased: 4 (36.4) n (%)
  ARRY-382-related AEs: All AEs: 9 (81.8%) n (%) and 9 (81.8) n (%)
  ARRY-382-related AEs: Amylase increased: 0 (0.0) n (%)
  ARRY-382-related AEs: Blood CPK increased: 2 (18.2) n (%)
  ARRY-382-related AEs: Decreased appetite: 0 (0.0) n (%)
  ARRY-382-related AEs: Diarrhea: 0 (0.0) n (%)
  ARRY-382-related AEs: Fatigue: 0 (0.0) n (%)
  ARRY-382-related AEs: Nausea: 3 (27.3) n (%)
  ARRY-382-related AEs: Vomiting: 1 (9.1) n (%)
[2]; 300-mg cohort: Grade 3 acute pancreatitis
  Patients with DLTs: 1/6
[2]; 400-mg cohort: Grade 2 increased CPK, Grade 3 increased ALT, AST and bilirubin
  Patients with DLTs: 2/7
[2]; Phase 1b
  MTD (and RP2D) of ARRY-382 in combination with pembrolizumab: 300 mg QD
  Patients with a Grade 4 AE: 6 (31.6%) n (%)
  Patients with a grade 3 AE: 9 (47.4%) n (%)
  Patients with ≥1 TEAE: 94.7%
  Permanently discontinued due to AEs: 2 (10.5%) n (%)
[2]; Phase 1b, 12 due to disease progression, 3 for reasons unknown
  Deaths: Fifteen
[2]; Phase 1b, 200-mg cohort
  ARRY-382-related grade ≥3 AEs: 50.0%
[2]; Phase 1b, 200-mg cohort, one patient
  Discontinued due to AEs (primary reason): 16.7%
[2]; Phase 1b, 300-mg cohort
  ARRY-382-related grade ≥3 AEs: 100.0%
[2]; Phase 1b, 300-mg cohort, one patient
  ARRY-382-related SAE (Grade 3 ALT and AST increased): 16.7%
[2]; Phase 1b, 400-mg cohort
  ARRY-382-related grade ≥3 AEs: 42.9%
[2]; [3]
  ARRY-382-related AEs: ALT increased: 2 (33.3) n (%)
  ARRY-382-related AEs: AST increased: 1 (16.7) n (%)
  ARRY-382-related AEs: All AEs: 5 (83.3%) n (%) and 5 (83.3) n (%)
  ARRY-382-related AEs: Amylase increased: 1 (16.7) n (%)
  ARRY-382-related AEs: Blood CPK increased: 2 (33.3) n (%)
  ARRY-382-related AEs: Blood alkaline phosphatase increased: 1 (16.7) n (%)
  ARRY-382-related AEs: Chills: 1 (16.7) n (%)
  ARRY-382-related AEs: Fatigue: 2 (33.3) n (%)
  ARRY-382-related AEs: Lipase increased: 1 (16.7) n (%)
  ARRY-382-related AEs: Nausea: 0 (0.0) n (%)
  ARRY-382-related AEs: Pruritus: 2 (33.3) n (%)
  ARRY-382-related AEs: Pyrexia: 1 (16.7) n (%)
  ARRY-382-related AEs: Rash maculo-papular: 1 (16.7) n (%)
  ARRY-382-related AEs: Thrombocytopenia: 0 (0.0) n (%)
[2]; [4]
  ARRY-382-related AEs: ALT increased: 3 (50.0) n (%)
  ARRY-382-related AEs: AST increased: 5 (83.3) n (%)
  ARRY-382-related AEs: All AEs: 6 (100.0%) n (%) and 6 (100.0) n (%)
  ARRY-382-related AEs: Amylase increased: 3 (50.0) n (%)
  ARRY-382-related AEs: Blood CPK increased: 3 (50.0) n (%)
  ARRY-382-related AEs: Blood alkaline phosphatase increased: 2 (33.3) n (%)
  ARRY-382-related AEs: Chills: 0 (0.0) n (%)
  ARRY-382-related AEs: Fatigue: 2 (33.3) n (%)
  ARRY-382-related AEs: Lipase increased: 4 (66.7) n (%)
  ARRY-382-related AEs: Nausea: 1 (16.7) n (%)
  ARRY-382-related AEs: Pruritus: 2 (33.3) n (%)
  ARRY-382-related AEs: Pyrexia: 0 (0.0) n (%)
  ARRY-382-related AEs: Rash maculo-papular: 2 (33.3) n (%)
  ARRY-382-related AEs: Thrombocytopenia: 1 (16.7) n (%)
[2]; [5]
  ARRY-382-related AEs: ALT increased: 2 (28.6) n (%)
  ARRY-382-related AEs: AST increased: 2 (28.6) n (%)
  ARRY-382-related AEs: All AEs: 5 (71.4%) n (%) and 5 (71.4) n (%)
  ARRY-382-related AEs: Amylase increased: 1 (14.3) n (%)
  ARRY-382-related AEs: Blood CPK increased: 2 (28.6) n (%)
  ARRY-382-related AEs: Blood alkaline phosphatase increased: 2 (28.6) n (%)
  ARRY-382-related AEs: Chills: 1 (14.3) n (%)
  ARRY-382-related AEs: Fatigue: 0 (0.0) n (%)
  ARRY-382-related AEs: Lipase increased: 1 (14.3) n (%)
  ARRY-382-related AEs: Nausea: 2 (28.6) n (%)
  ARRY-382-related AEs: Pruritus: 0 (0.0) n (%)
  ARRY-382-related AEs: Pyrexia: 1 (14.3) n (%)
  ARRY-382-related AEs: Rash maculo-papular: 1 (14.3) n (%)
  ARRY-382-related AEs: Thrombocytopenia: 1 (14.3) n (%)
[2]; Phase 1b, Total, N = 19
  ARRY-382-related AEs: ALT increased: 7 (36.8) n (%)
  ARRY-382-related AEs: AST increased: 8 (42.1) n (%)
  ARRY-382-related AEs: All AEs: 16 (84.2%) n (%) and 16 (84.2) n (%)
  ARRY-382-related AEs: Amylase increased: 5 (26.3) n (%)
  ARRY-382-related AEs: Blood CPK increased: 7 (36.8) n (%)
  ARRY-382-related AEs: Blood alkaline phosphatase increased: 5 (26.3) n (%)
  ARRY-382-related AEs: Chills: 2 (10.5) n (%)
  ARRY-382-related AEs: Fatigue: 4 (21.1) n (%)
  ARRY-382-related AEs: Lipase increased: 6 (31.6) n (%)
  ARRY-382-related AEs: Nausea: 3 (15.8) n (%)
  ARRY-382-related AEs: Pruritus: 4 (21.1) n (%)
  ARRY-382-related AEs: Pyrexia: 2 (10.5) n (%)
  ARRY-382-related AEs: Rash maculo-papular: 4 (21.1) n (%)
  ARRY-382-related AEs: Thrombocytopenia: 2 (10.5) n (%)
[2]; Phase 1b, all patients
  ARRY-382-related increased ALT: 36.8%
  ARRY-382-related increased AST: 42.1%
  ARRY-382-related increased CPK: 36.8%
[2]; Phase 1b, overall
  Patients reporting DLTs: 3/19
  Periorbital edema: 5.3%
